# How the values were obtained:
# [1] = biological target: norepinephrine transporter (NET) (Bos taurus, UniProt P51143); type: cell-based, human; conditions: read-out: IC50, competitive inhibition of [^125I]MIBG uptake; UVW-NAT cells, 2 h at 37 °C, unlabeled compound 10^−9 to 10^−3 M
# Procedure, shortened: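 UVW-NAT cells (NET-transfected human glioma; MEM, 10% FCS, 1 g/L geneticin) seeded at 8 × 10^4/well and held overnight at 37 °C. After cold-PBS washes, fresh medium, [125I]MIBG (3.7 kBq) and unlabeled competitor (10−9 to 10−3 M final) were added for 2 h at 37 °C. Cells were washed, lysed in 1 N NaOH and gamma-counted with supernatants and input standards. IC50 came from nonlinear regression of uptake versus concentration.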
# UVW-NAT cells = conditions: cited from earlier work
# SK-N-SH cells = conditions: cited from earlier work
# [2] = Paired-label biodistribution in normal mice; type: in vivo, Balb/c mice; conditions: for heart uptake after DMI pretreatment as percent of controls: experiment [^18F]FPOBBG / [^125I]MIBG; for heart uptake after DMI pretreatment: DMI 10 mg per kg i.p. 30 min before tracer
# Procedure, shortened: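 Balb/c mice received the radiotracer pair in 100 μL PBS via tail vein: 185 kBq radioiodinated reference plus 296 kBq 18F test compound. Groups of 5 were killed by isoflurane overdose at 1, 2 and 4 h. Organs and blood were blot-dried, weighed and dual-channel gamma counted, giving %ID/g. For blocking, DMI 10 mg per kg i.p. was given 30 min pre-tracer, with sacrifice 1 h later. Co-administered agents were compared by paired 2-tailed t-test.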
# [3] = test system: SK-N-SH human neuroblastoma cells; experiment: Paired-label uptake by NET-expressing tumor cells; type: cell-based; conditions: 2 h, 37 °C, absence of inhibitor, paired-label [^18F]FPOIBG / [^125I]MIBG
# Procedure, shortened: (§1)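 Cells were seeded at 5 × 10^5/well and held overnight at 37 °C, 5% CO2 (SK-N-SH: RPMI 1640 + FCS; SK-N-BE(2c): DMEM, 15% FCS; UVW-NAT: MEM, 10% FCS, 1 g/L geneticin), then PBS-washed into fresh medium. Tracers were co-incubated 2 h at 37 °C (~3.7 kBq radioiodinated, 18.5 kBq 18F). Parallel desipramine wells gave non-specific uptake. NaOH lysates and supernatants were dual-label gamma-counted and reported as % input dose.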
# [4] = test system: UVW human glioma cells transfected to express NET (UVW-NAT); experiment: Paired-label uptake by NET-expressing tumor cells; type: cell-based; conditions: 2 h, 37 °C, absence of inhibitor, paired-label [^18F]FPOIBG / [^125I]MIBG
# Procedure, shortened: as §1
# [5] = test system: SK-N-BE(2c) human neuroblastoma cells; experiment: Paired-label uptake by NET-expressing tumor cells; type: cell-based; conditions: SK-N-BE(2c) cells, 2 h, 37 °C, absence of inhibitor, paired-label [^18F]FPOIBG / [^125I]MIBG
# Procedure, shortened: as §1
# [6] = cited from earlier work
# [7] = test system: PC-12 rat pheochromocytoma xenografts; conditions: 8 h, single label format, PC-12 xenograft mice; cited from earlier work
# [8] = test system: three NET-expressing cell lines (SK-N-SH, UVW-NAT, SK-N-BE(2c)); type: cell-based, human; conditions: 2 and 4 h, specific uptake (Figure 3)
# Procedure, shortened: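 NET-expressing human cells (SK-N-SH, SK-N-BE(2c), NET-transfected UVW glioma) were plated at 5 × 10^5 per well and cultured overnight at 37°C, 5% CO2. They were washed, given fresh medium and incubated with the radioiodine pair (about 3.7 kBq each) at 37°C for 2 and 4 h, with or without desipramine. After cold PBS washes, cells were lysed with 1 N NaOH at 37°C, 10 min twice. Dual-label gamma counting gave cell-associated fraction of total radioactivity.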
# [9] = i.v., 1 h, no DMI (controls), paired-label
# [10] = i.v., 2 h, paired-label [^18F]FPOBBG / [^125I]MIBG
# [11] = i.v., 4 h, paired-label [^18F]FPOBBG / [^125I]MIBG
# Sequence of norepinephrine transporter (NET) (P51143 whole entry): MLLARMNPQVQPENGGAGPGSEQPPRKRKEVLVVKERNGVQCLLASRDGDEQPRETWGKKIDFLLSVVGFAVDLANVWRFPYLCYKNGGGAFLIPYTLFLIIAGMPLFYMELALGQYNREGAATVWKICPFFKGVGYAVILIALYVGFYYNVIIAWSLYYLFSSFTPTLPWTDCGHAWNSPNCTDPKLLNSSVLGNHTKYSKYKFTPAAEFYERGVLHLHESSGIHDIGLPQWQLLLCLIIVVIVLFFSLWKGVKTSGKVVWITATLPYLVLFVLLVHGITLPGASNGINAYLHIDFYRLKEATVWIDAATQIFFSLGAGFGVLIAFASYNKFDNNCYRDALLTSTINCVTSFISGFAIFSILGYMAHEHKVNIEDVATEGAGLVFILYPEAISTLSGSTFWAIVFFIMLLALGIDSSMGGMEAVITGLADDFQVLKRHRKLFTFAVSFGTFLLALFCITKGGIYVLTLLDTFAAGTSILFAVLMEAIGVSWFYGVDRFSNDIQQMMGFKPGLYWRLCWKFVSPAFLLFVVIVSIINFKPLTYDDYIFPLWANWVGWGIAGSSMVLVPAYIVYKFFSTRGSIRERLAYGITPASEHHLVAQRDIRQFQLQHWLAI
smiles,measurement,setting,value
"N=C(N)NCc1ccc(OCCCF)c(Br)c1 [FPOBBG, 4-(3-Fluoropropoxy)-3-bromobenzylguanidine]",IC50,[1],11 ± 2.9 µM
"N=C(N)NCc1ccc(OCCCF)c(I)c1 [FPOIBG, 4-(3-Fluoropropoxy)-3-iodobenzylguanidine]",IC50,[1],20 ± 0.1 µM
"N=C(N)NCc1cccc(I)c1 [MIBG, meta-iodobenzylguanidine]",IC50,[1],1.5 ± 1.1 µM
"N=C(N)NCc1cccc([131I])c1 [MIBG, meta-iodobenzylguanidine]",uptake in UVW-NAT cells compared to that in SK-N-BE(2c),UVW-NAT cells,two-fold higher
"N=C(N)NCc1ccc([18F])c(I)c1 [[^18F]FIBG, 4-[^18F]fluoro-3-iodobenzylguanidine]","uptake in SK-N-SH cells, higher than that of co-incubated n.c.a. [^125I]MIBG",SK-N-SH cells,about 15%
"N=C(N)NCc1ccc(OCCC[18F])c(Br)c1 [[^18F]FPOBBG, 4-(3-[^18F]Fluoropropoxy)-3-bromobenzylguanidine]",heart uptake after DMI pretreatment as percent of controls,[2]; 1 h,73%
same,heart uptake,[2]; [9],21.1 ± 5.6 % ID/g
same,heart uptake,[2]; [10],20.1 ± 2.4 % ID/g
same,heart uptake,[2]; [11],16.5 ± 2.3 % ID/g
"N=C(N)NCc1ccc(OCCC[18F])c(I)c1 [[^18F]FPOIBG, 4-(3-[^18F]Fluoropropoxy)-3-iodobenzylguanidine]",uptake (cell-associated radioactivity as percentage of input dose),[3],10.2 ± 1.5%
same,uptake (cell-associated radioactivity as percentage of input dose),[4],39.6 ± 13.4%
same,uptake (cell-associated radioactivity as percentage of input dose),[5],13.3 ± 2.5%
same,heart uptake after DMI pretreatment,[2]; 1 h,13.2 ± 3.3 % ID/g
same,bone uptake relative to that of [^18F]FPOBBG,"[2]; 4 h, indicator of defluorination",about 4 fold
same,myocardial uptake as percent of that of [^125I]MIBG,"[2]; i.v., three time points (1, 2, 4 h), paired-label",72–74%
"NC(N)=NCc1cccc([76Br])c1 [[^76Br]MBBG, ^76Br-meta-bromobenzylguanidine]",reduction of myocardial uptake by DMI pretreatment,[6],64 ± 3%
same,uptake in both tumor and heart relative to [^123I]MIBG,[7],about 4 fold
"N=C(N)NCc1ccc(OCCCF)c([125I])c1 [[^125I]FPOIBG, 4-(3-Fluoropropoxy)-3-[^125I]iodobenzylguanidine]",uptake as percent of [^131I]MIBG,[8],31–53%
same,hepatic (liver) uptake compared with co-injected radioiodinated MIBG,[2],lower liver uptake
same,heart uptake after DMI pretreatment,[2]; 1 h,17.8 ± 1.8 % ID/g
same,thyroid uptake (indicator of deiodination),[2]; compared with [^131I]MIBG,relatively low
same,heart uptake as percent of that of [^131I]MIBG,"[2]; i.v., 1–4 h, paired-label",41–61%
NC(N)=NCc1cccc([125I])c1 [[^125I]MIBG],uptake (cell-associated radioactivity as percentage of input dose),[3],57.3 ± 8.1%
same,uptake (cell-associated radioactivity as percentage of input dose),[4],82.7 ± 8.9%
same,uptake (cell-associated radioactivity as percentage of input dose),[5],66.3 ± 3.6%
same,heart uptake after DMI pretreatment as percent of controls,[2]; 1 h,69%
same,heart uptake after DMI pretreatment as percent of control values,"[2]; 1 h, experiment with co-injected [^18F]FPOIBG",57%
same,heart uptake,[2]; [9],18.7 ± 7.7 % ID/g
same,heart uptake,[2]; [10],16.1 ± 1.4 % ID/g
same,heart uptake,[2]; [11],10.2 ± 0.9 % ID/g
same,reduction of myocardial uptake by DMI pretreatment,[6],42 ± 4%
N=C(N)NCc1cccc([131I])c1 [[^131I]MIBG],reduction of heart uptake by DMI,"[2]; 1 h, experiment with co-injected [^125I]FPOIBG",51%

# Source: PMC4481138 (Nuclear medicine and biology, 2015)
